From ChEMBL document CHEMBL4321868, “Scaffold Simplification Strategy Leads to a Novel Generation of Dual Human Immunodeficiency Virus and Enterovirus-A71 Entry Inhibitors” (J Med Chem, 2020)
Activity calls are given as the source filed them. The calls are words filed in the database; no cut-off is given here.

What was measured:
Enterovirus A71 [1] = assay: Antiviral activity against Enterovirus A71 genotype C2 H08300 461812 infected in human RD cells assessed as reduction in virus-induced cell death preincubated for 1 day followed by viral infection and measured after 3 days by microscopic analysis; type: functional; set-up: scale not given: the % may be the effect or the level left
In short: (§1)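 RD cells were seeded in 96-well plates and infected the next day at low MOI, with serial compound dilutions added at the same time. Plates were incubated at 37 °C, 5% CO2 for 3 days, until untreated infected controls died. Cell death was quantified by MTS/PMS and EC50 calculated from dose-response curves. Values come from more than 2 dose-response curves across more than 1 experiment, with microscopic quality control.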

[2] = system: Human immunodeficiency virus 1; assay: Antiviral activity against HIV1 NL4.3 infected in human MT4 cells assessed as reduction in virus-induced cytopathic effect preincubated for 30 mins followed by viral infection and measured after 5 days by MTS assay; type: functional, organism-based; conditions: Human immunodeficiency virus 1, NL4.3, MT4
[3] = Selectivity ratio of EC50 for Enterovirus A 71 BrCr infected in human RD cells to EC50 for Enterovirus A 71 genotype C4 TW/1956/05 infected in human RD cells; type: functional
RD [4] = assay: Cytotoxicity against human RD cells assessed as induction of cell morphological changes; type: cell-based
[5] = Selectivity index, ratio of CC50 for human RD cells to EC50 for Enterovirus A71 BrCr infected in human RD cells; type: toxicity, cell-based; conditions: read-out: Ratio CC50/EC50
In short: (§2)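 RD cells seeded in 96-well plates; next day serial compound dilutions plus virus at low MOI added. Incubation at 37 °C, 5% CO₂ until full CPE in untreated infected controls (3 days). CC50 from uninfected treated cells in the same setup; SI = CC50/EC50.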

RD [6] = assay: Cytotoxicity against human RD cells assessed as adverse effect on cell; type: cell-based
[7] = Selectivity ratio of EC50 for Enterovirus A 71 BrCr infected in human RD cells to EC50 for Enterovirus A 71 genotype B2 11316 infected in human RD cells; type: functional
Enterovirus A71 [8] = assay: Antiviral activity against Enterovirus A71 genotype B2 11316 infected in human RD cells assessed as reduction in virus-induced cell death preincubated for 1 day followed by viral infection and measured after 3 days by microscopic analysis; type: functional; set-up: scale not given: the % may be the effect or the level left; in short: as §1
[9] = Selectivity index, ratio of CC50 for human MT4 cells to EC50 for HIV-1 NL4.3 infected in human MT4 cells
Enterovirus A71 [10] = assay: Antiviral activity against Enterovirus A71 genotype C4 TW/1956/05 infected in human RD cells assessed as reduction in virus-induced cytopathic effect preincubated for 1 day followed by viral infection and measured after 3 days by MTS/PMS method; type: functional, organism-based; conditions: Enterovirus A, genotype C4 TW/1956/05, RD; in short: as §2
Enterovirus A71 [11] = assay: Antiviral activity against Enterovirus A71 genotype B5 TW/70902/08 infected in human RD cells assessed as reduction in virus-induced cell death preincubated for 1 day followed by viral infection and measured after 3 days by […]; type: functional; set-up: scale not given: the % may be the effect or the level left; in short: as §1
[12] = Cytotoxicity against human MT4 cells assessed as reduction in cell viability measured after 5 days by MTS/PES assay; type: cell-based
In short: (§3)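 MT-4 cells (RPMI-1640, 10% FCS, 1% L-glutamine) pre-incubated 30 min at 37 °C with compound, then infected with HIV-1 NL4.3 or HIV-2 ROD according to stock TCID50. After 5 days, CPE scored microscopically and viability read by MTS/PES at A490 to derive EC50; cytotoxicity measured by MTS/PES at 5 days in the same cells. SI = CC50/EC50. Mean ± S.D. of at least 3 experiments.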

Enterovirus A71 [13] = assay: Antiviral activity against Enterovirus A71 genotype B5 TW/70902/08 infected in human RD cells assessed as reduction in virus-induced cytopathic effect preincubated for 1 day followed by viral infection and measured after 3 days by MTS/PMS method; type: functional, organism-based; conditions: Enterovirus A, genotype B5 TW/70902/08, RD; in short: as §2
Enterovirus A71 [14] = assay: Antiviral activity against Enterovirus A71 genotype B2 11316 infected in human RD cells assessed as reduction in virus-induced cytopathic effect preincubated for 1 day followed by viral infection and measured after 3 days by MTS/PMS method; type: functional, organism-based; conditions: Enterovirus A, genotype B2 11316, RD; in short: as §2
Enterovirus A71 [15] = assay: Antiviral activity against Enterovirus A71 genotype C2 H08300 461812 infected in human RD cells assessed as reduction in virus-induced cytopathic effect preincubated for 1 day followed by viral infection and measured after 3 days by MTS/PMS method; type: functional, organism-based; conditions: Enterovirus A, genotype C2 H08300 461812, RD; in short: as §2
Enterovirus A71 [16] = assay: Antiviral activity against Enterovirus A 71 BrCr infected in human RD cells assessed as reduction in virus-induced cytopathic effect preincubated for 1 day followed by viral infection and measured after 3 days by MTS/PMS method; type: functional, organism-based; conditions: strain BRCR
In short: as §2, with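 “days). Viability read by MTS/PMS; EC50 as 50% inhibition of virus-induced death from dose-response curves.” for “days).”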

Enterovirus A71 [17] = assay: Antiviral activity against Enterovirus A 71 BrCr infected in human RD cells assessed as reduction in virus-induced cell death preincubated for 1 day followed by viral infection and measured after 3 days by microscopic analysis; type: functional, strain BRCR; set-up: scale not given: the % may be the effect or the level left; in short: as §1
[18] = Selectivity index, ratio of CC50 for human MT4 cells to EC50 for HIV1 NL4.3 infected in human MT4 cells; type: toxicity, cell-based; conditions: read-out: Ratio CC50/EC50; in short: as §3
[19] = system: Human immunodeficiency virus 2; assay: Antiviral activity against HIV-2 ROD infected in human MT4 cells assessed as reduction in virus-induced cytopathic effect preincubated for 30 mins followed by viral infection and measured after 5 days by MTS assay; conditions: Human immunodeficiency virus 2, ISOLATE ROD
Enterovirus A71 [20] = assay: Antiviral activity against Enterovirus A71 genotype C4 TW/1956/05 infected in human RD cells assessed as reduction in virus-induced cell death preincubated for 1 day followed by viral infection and measured after 3 days by microscopic analysis; type: functional; set-up: scale not given: the % may be the effect or the level left; in short: as §1
[21] = system: Human immunodeficiency virus 1; assay: Antiviral activity against HIV1 3B infected in human MT4 cells assessed as reduction in p24 production at 20 uM administered at onset of infection measured 8 hrs post-infection by ELISA; type: functional, organism-based
[22] = system: Human immunodeficiency virus 1; assay: Antiviral activity against HIV1 3B infected in human MT4 cells assessed as reduction in p24 production at 20 uM incubated for 1 hr prior to viral infection followed by compound washout and measured 8 hrs post-infection by ELISA; type: functional, organism-based
[23] = target: Envelope glycoprotein gp160 (Human immunodeficiency virus 1) (UniProt Q6QLK5); assay: (§4) Inhibition of biotinylated-heparin binding to recombinant HIV1 3B gp120 by SPR analysis
Chain of Envelope glycoprotein gp160 (Human immunodeficiency virus 1) (Q6QLK5 1-814): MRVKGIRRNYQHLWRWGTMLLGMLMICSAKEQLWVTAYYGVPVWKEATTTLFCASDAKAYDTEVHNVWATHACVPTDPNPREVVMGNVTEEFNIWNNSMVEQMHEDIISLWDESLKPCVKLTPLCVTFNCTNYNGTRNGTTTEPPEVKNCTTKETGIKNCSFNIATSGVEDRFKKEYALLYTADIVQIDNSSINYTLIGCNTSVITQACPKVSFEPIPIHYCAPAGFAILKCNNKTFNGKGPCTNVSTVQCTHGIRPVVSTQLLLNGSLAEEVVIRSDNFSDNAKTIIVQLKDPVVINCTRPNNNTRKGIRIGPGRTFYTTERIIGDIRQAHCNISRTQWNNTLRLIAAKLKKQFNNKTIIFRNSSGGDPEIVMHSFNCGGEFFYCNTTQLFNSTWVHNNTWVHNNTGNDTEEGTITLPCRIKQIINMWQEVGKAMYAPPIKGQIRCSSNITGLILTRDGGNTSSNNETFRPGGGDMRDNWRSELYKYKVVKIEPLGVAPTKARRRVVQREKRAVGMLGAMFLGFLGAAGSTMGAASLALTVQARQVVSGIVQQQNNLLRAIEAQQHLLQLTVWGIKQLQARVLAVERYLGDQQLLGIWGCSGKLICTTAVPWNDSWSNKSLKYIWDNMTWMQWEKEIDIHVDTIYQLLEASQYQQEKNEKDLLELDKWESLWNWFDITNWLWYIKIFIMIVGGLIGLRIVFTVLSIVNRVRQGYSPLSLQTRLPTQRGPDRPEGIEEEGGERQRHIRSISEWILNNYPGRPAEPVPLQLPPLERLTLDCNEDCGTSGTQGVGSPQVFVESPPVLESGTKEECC
In short: (§5)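 SPR at 25 °C in PBS with 5% DMSO, 0.005% Tween20, pH 7.4. Minimally biotinylated heparin captured (880 RU) on streptavidin chip. Recombinant HIV-1 IIIB gp120 (10 nM) alone or premixed with a compound concentration range injected 2 min at 10 μl/min; regenerated with 1 M NaCl/10 mM NaOH. Double-referenced; RU converted to % inhibition vs gp120 alone; nonlinear fit, three experiments.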

[24] = target: Envelope glycoprotein gp160 (Human immunodeficiency virus 1, UniProt Q6QLK5); assay: as §4; in short: as §5
Chain of Envelope glycoprotein gp160 (Q6QLK5 whole entry): as the sequence (Q6QLK5 1-814) above

Enterovirus A71 [25] = assay: Antiviral activity against Enterovirus A 71 BrCr harboring VP1 S184T mutant infected in human RD cells assessed as reduction in virus-induced cytopathic effect preincubated for 1 day followed by viral infection and measured after 3 days by MTS/PMS method; type: functional, organism-based, strain BRCR
[26] = target: Envelope glycoprotein gp160 (Human immunodeficiency virus 1) (UniProt Q6QLK5); assay: Binding affinity to recombinant HIV1 3B gp120 by SPR analysis
Enterovirus A71 [27] = assay: Antiviral activity against Enterovirus A 71 BrCr harboring VP1 P246S mutant infected in human RD cells assessed as reduction in virus-induced cytopathic effect preincubated for 1 day followed by viral infection and measured after 3 days by MTS/PMS method; type: functional, organism-based, strain BRCR
Enterovirus A71 [28] = assay: Antiviral activity against Enterovirus A 71 BrCr harboring VP1 S184T/P246S mutant infected in human RD cells assessed as reduction in virus-induced cytopathic effect preincubated for 1 day followed by viral infection and measured after 3 days by MTS/PMS method; type: functional, organism-based, strain BRCR
HeLa = assay: Binding affinity to capsid protein VP1 five fold axis in Enterovirus A71 genotype B2 11316 infected in human HeLa cells at 20 uM measured after 1 hr by cryo-electron microscopic analysis; type: cell-based

Row | SMILES | Activity (Enterovirus A71 [1]) [%] | Activity (RD [4]) | Activity (RD [6]) | Activity (Enterovirus A71 [8]) [%] | Activity (Enterovirus A71 [11]) [%] | CC50 at 120 h [12] [µM] | EC50 (Enterovirus A71 [16]) [nM] | EC90 (Enterovirus A71 [16]) [nM] | Activity (Enterovirus A71 [17]) [%] | EC50 [19] [nM] | Activity (Enterovirus A71 [20]) [%] | further results
1 | O=C(CCOCC(COCCC(=O)NC(Cc1c(-c2cccc(C(=O)O)c2)[nH]c2ccccc12)C(=O)O)(COCCC(=O)NC(Cc1c(-c2cccc(C(=O)O)c2)[nH]c2ccccc12)C(=O)O)COCCC(=O)NC(Cc1c(-c2cccc(C(=O)O)c2)[nH]c2ccccc12)C(=O)O)NC(Cc1c(-c2cccc(C(=O)O)c2)[nH]c2ccccc12)C(=O)O (stereo unspecified) | 100 | Non-Toxic | Non-Toxic | 100 | 100 | > 100 | 175 to 190 | 300 | 100 | 760 | 100 | EC50 [2]: 2000 nM; Ratio EC50 [3]: 88; selectivity ratio [5]: > 336; Ratio EC50 [7]: 4; selectivity ratio [9]: > 50; EC50 (Enterovirus A71 [10]): 2 nM; EC50 (Enterovirus A71 [13]): 18 nM; EC50 (Enterovirus A71 [14]): 52 nM; EC50 (Enterovirus A71 [15]): 7.3 nM; selectivity ratio [18]: > 50
2 | O=C(CCOCC(COCCC(=O)NC(Cc1c(-c2cc(C(=O)O)cc(C(=O)O)c2)[nH]c2ccccc12)C(=O)O)(COCCC(=O)NC(Cc1c(-c2cc(C(=O)O)cc(C(=O)O)c2)[nH]c2ccccc12)C(=O)O)COCCC(=O)NC(Cc1c(-c2cc(C(=O)O)cc(C(=O)O)c2)[nH]c2ccccc12)C(=O)O)NC(Cc1c(-c2cc(C(=O)O)cc(C(=O)O)c2)[nH]c2ccccc12)C(=O)O (stereo unspecified) | 100 | Non-Toxic | Non-Toxic | 100 | 100 | > 100 | 40 to 109 | 160 | 100 | 20 | 100 | Activity [21]: Active; Activity [22]: Active; inhibition [23]: Dose-dependent effect; IC50 [24]: 211 nM; EC50 (Enterovirus A71 [25]): 900 nM; Activity [26]: Dose-dependent effect; EC50 (Enterovirus A71 [27]): 200 nM; EC50 (Enterovirus A71 [28]): 300 nM; Activity (HeLa): Active
